The source made the active and inactive calls. No cut-off for these calls is given here.
Tests used:
Mus musculus [1] = assay: Pro-cognitive activity in C57Bl6 mouse assessed as attenuation of long-term memory deficit by measuring increase in exploration time for novel object by measuring discrimination index at 50 nmol/uL, icv measured after 24 hrs by novel object recognition test; type: functional
How it was run: (§1)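 Novel object recognition in adult male C57Bl6 mice. Habituation was 10 min in an empty arena. Twenty-four hours later, mice explored two identical objects for 5 min, then received an immediate 5 µL lateral-ventricle infusion at 1 µL/min. A 5-min retention test with one familiar and one novel object followed 24 h later. Scores were % exploration time and DI = (tN−tF)/(tN+tF).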

[2] = target: Carbonic anhydrase 14 (Homo sapiens) (UniProt Q9ULX7); assay: Binding affinity to human CA14 by phenol red dye based stopped flow CO2 hydration assay; conditions: filed as activator
How it was run: (§2)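 Purified recombinant human CA isoforms. CA-catalysed CO2 hydration was followed by stopped-flow with phenol red at 557 nm, taking initial rates over 10–100 s from at least six traces of the first 5–10% of reaction. Uncatalysed rates were subtracted. Activator stocks were 0.1 mM in deionised water, diluted down to 0.1 nM in assay buffer. K_A came from non-linear least-squares Michaelis–Menten fitting.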

[3] = target: T1, Amine oxidase [flavin-containing] A (Homo sapiens, UniProt P21397); assay: Inhibition of human recombinant MAO-A assessed as inhibition of 4-hydroxyquinoline formation using kynuramine as substrate by fluorescence spectrophotometry analysis
T1 sequence (P21397 whole entry): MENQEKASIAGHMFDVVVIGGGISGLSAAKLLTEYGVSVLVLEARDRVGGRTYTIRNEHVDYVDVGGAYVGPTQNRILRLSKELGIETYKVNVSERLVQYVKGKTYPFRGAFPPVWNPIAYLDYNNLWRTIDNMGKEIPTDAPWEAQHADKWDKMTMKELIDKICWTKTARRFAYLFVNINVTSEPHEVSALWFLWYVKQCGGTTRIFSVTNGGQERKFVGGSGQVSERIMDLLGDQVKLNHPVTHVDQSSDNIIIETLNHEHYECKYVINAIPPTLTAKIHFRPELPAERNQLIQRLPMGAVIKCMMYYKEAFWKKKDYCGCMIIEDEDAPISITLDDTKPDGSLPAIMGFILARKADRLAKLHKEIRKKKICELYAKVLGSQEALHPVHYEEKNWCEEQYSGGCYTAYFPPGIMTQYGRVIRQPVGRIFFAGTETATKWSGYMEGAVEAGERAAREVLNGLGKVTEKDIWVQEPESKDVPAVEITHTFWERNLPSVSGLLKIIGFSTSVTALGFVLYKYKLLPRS
How it was run: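 Recombinant human MAO-A with kynuramine as substrate. The 4-hydroxyquinoline product was quantified by fluorescence spectrophotometry, and IC50 values were determined.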

[4] = target: Carbonic anhydrase 3 (Homo sapiens) (UniProt P07451); assay: Binding affinity to human CA3 by phenol red dye based stopped flow CO2 hydration assay; conditions: filed as activator; how it was run: as §2
[5] = Toxicity in C57Bl6 mouse assessed as reduction in distance travel at 50 nmol/uL administered directly into lateral ventricle by open field test; conditions: in vivo, icv_or_intrathecal
How it was run: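 Cannulated adult male C57Bl6 mice were placed in a 60×70 cm open-field arena 30 min after a 5 µL lateral-ventricle infusion. Total distance travelled over a 5-min session was recorded by overhead video tracking.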

[6] = target: Carbonic anhydrase 5B, mitochondrial (Homo sapiens) (UniProt Q9Y2D0); assay: Binding affinity to human CA5b by phenol red dye based stopped flow CO2 hydration assay; conditions: filed as activator; how it was run: as §2
Mus musculus [7] = assay: Pro-cognitive activity in C57Bl6 mouse assessed as attenuation of long-term memory deficit by measuring increase in exploration time for novel juvenile by measuring discrimination index at 25 nmol/uL, icv measured after 48 hrs by novel object recognition test; type: functional
How it was run: (§3)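 Social recognition in adult male C57Bl6 mice with intracerebroventricular cannulae. Habituation was 10 min with two empty cups. Twenty-four hours later, a novel 3–4-week-old juvenile was placed under one cup for 10 min of exploration, followed immediately by a 5 µL infusion at 1 µL/min. Retention 48 h later offered familiar versus novel juvenile, scoring snout-to-cup contact. DI = (tN−tF)/(tN+tF).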

[8] = target: Carbonic anhydrase 12 (Homo sapiens) (UniProt O43570); assay: Binding affinity to human CA12 by phenol red dye based stopped flow CO2 hydration assay; conditions: filed as activator; how it was run: as §2
Mus musculus [9] = assay: Ex vivo activation of C57Bl6 mouse cortex homogenate CA assessed as increase in protein activity at 50 nmol/uL, icv measured after 30 mins by stopped flow spectrophotometric method; type: functional, organism-based
How it was run: (§4)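 Adult male C57Bl6 mice with lateral-ventricle cannulae received 5 µL at 1 µL/min. After 30 min, cortex and hippocampus were dissected on ice, homogenised in 20 mM Hepes pH 7.5 and spun at 20000g for 30 min. Stopped-flow CO2 hydration used 0.2 mM phenol red (557 nm), 20 mM NaClO4, 20°C and 1.7–17 mM CO2. Activity is expressed as % of vehicle mean; 6 mice/group.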

[10] = target: Carbonic anhydrase 7 (Homo sapiens) (UniProt P43166); assay: Binding affinity to human CA7 by phenol red dye based stopped flow CO2 hydration assay; conditions: filed as activator; how it was run: as §2
[11] = Toxicity in overnight fasted C57Bl6 mouse assessed as reduction in food intake at 50 nmol/uL administered directly into lateral ventricle measured for 2 hrs; conditions: in vivo, icv_or_intrathecal
How it was run: (§5)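 Overnight-fasted male C57Bl6 mice received a lateral-ventricle infusion. Food was presented 30 min later, and intake was recorded at 0.5 h intervals over 2 h as cumulative consumption corrected for body weight; n = 8–9 per group.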

Mus musculus [12] = assay: Pro-cognitive activity in C57Bl6 mouse assessed as attenuation of long-term memory deficit by measuring increase in exploration time for novel juvenile at 25 nmol/uL, icv measured after 48 hrs by novel object recognition test; type: functional, organism-based
How it was run: (§6)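 Male adult C57Bl6 mice (8–9 weeks), lateral-ventricle cannula implanted 7 days earlier. Social recognition: 10-min habituation to arena with two empty cups; 24 h later 10-min acquisition with an unfamiliar juvenile (3–4 weeks) under one wire cup. Immediately after, 5 µL i.c.v. infusion at 1 µL/min. Retention at 48 h with familiar and novel juvenile; percentage time exploring each cup (snout-to-cup contact).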

Mus musculus [13] = assay: Pro-cognitive activity in C57Bl6 mouse assessed as attenuation of long-term memory deficit by measuring increase in exploration time for novel object by measuring discrimination index at 25 nmol/uL, icv measured after 48 hrs by novel object recognition test; type: functional
[14] = target: Carbonic anhydrase 6 (Homo sapiens) (UniProt P23280); assay: Binding affinity to human CA6 by phenol red dye based stopped flow CO2 hydration assay; how it was run: as §2
[15] = target: Carbonic anhydrase 4 (Homo sapiens) (UniProt P22748); assay: Binding affinity to human CA4 by phenol red dye based stopped flow CO2 hydration assay; conditions: filed as activator; how it was run: as §2
[16] = target: Carbonic anhydrase 9 (Homo sapiens) (UniProt Q16790); assay: Binding affinity to human CA9 by phenol red dye based stopped flow CO2 hydration assay; how it was run: as §2
Mus musculus [17] = assay: Pro-cognitive activity in C57Bl6 mouse assessed as attenuation of long-term memory deficit by measuring increase in exploration time for novel juvenile at 50 nmol/uL, icv measured after 48 hrs by novel object recognition test; type: functional, organism-based; how it was run: as §6
[18] = target: Carbonic anhydrase 1 (Homo sapiens) (UniProt P00915); assay: Binding affinity to human CA1 by phenol red dye based stopped flow CO2 hydration assay; how it was run: as §2
Mus musculus [19] = assay: Ex vivo activation of C57Bl6 mouse hippocampus homogenate CA assessed as increase in protein activity at 50 nmol/uL, icv measured after 30 mins by stopped flow spectrophotometric method; type: functional, organism-based; how it was run: as §4
[20] = target: Carbonic anhydrase 2 (Homo sapiens) (UniProt P00918); assay: Binding affinity to human CA2 by phenol red dye based stopped flow CO2 hydration assay; how it was run: as §2
[21] = target: Carbonic anhydrase 5A, mitochondrial (Homo sapiens) (UniProt P35218); assay: Binding affinity to human CA5a by phenol red dye based stopped flow CO2 hydration assay; conditions: filed as activator; how it was run: as §2
Mus musculus [22] = assay: Pro-cognitive activity in C57Bl6 mouse assessed as attenuation of long-term memory deficit by measuring increase in exploration time for novel juvenile by measuring discrimination index at 50 nmol/uL, icv measured after 48 hrs by novel object recognition test; type: functional; how it was run: as §3
Mus musculus [23] = assay: Pro-cognitive activity in C57Bl6 mouse assessed as attenuation of long-term memory deficit by measuring increase in exploration time for novel object at 25 nmol/uL, icv measured after 24 hrs by novel object recognition test; type: functional, organism-based; how it was run: as §1
[24] = target: Carbonic anhydrase 13 (Homo sapiens) (UniProt Q8N1Q1); assay: Binding affinity to human CA13 by phenol red dye based stopped flow CO2 hydration assay; conditions: filed as activator; how it was run: as §2
Mus musculus [25] = assay: Pro-cognitive activity in C57Bl6 mouse assessed as attenuation of long-term memory deficit by measuring increase in exploration time for novel object at 50 nmol/uL, icv measured after 24 hrs by novel object recognition test; type: functional, organism-based
How it was run: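 Male adult C57Bl6 mice (8–9 weeks), lateral-ventricle cannula implanted one week before. 10-min habituation to empty open-field arena; 24 h later, 5-min acquisition with two identical objects, followed immediately by 5 µL i.c.v. infusion at 1 µL/min. 5-min retention test 24 h after acquisition with one familiar and one novel object; percentage exploration time per object, two-way ANOVA with Bonferroni.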

Mus musculus [26] = assay: Pro-cognitive activity in C57Bl6 mouse assessed as attenuation of long-term memory deficit by measuring increase in exploration time for novel object by measuring discrimination index at 25 nmol/uL, icv measured after 24 hrs by novel object recognition test
[27] = target: T2, Amine oxidase [flavin-containing] B (Homo sapiens, UniProt P27338)
T2 sequence (P27338 whole entry): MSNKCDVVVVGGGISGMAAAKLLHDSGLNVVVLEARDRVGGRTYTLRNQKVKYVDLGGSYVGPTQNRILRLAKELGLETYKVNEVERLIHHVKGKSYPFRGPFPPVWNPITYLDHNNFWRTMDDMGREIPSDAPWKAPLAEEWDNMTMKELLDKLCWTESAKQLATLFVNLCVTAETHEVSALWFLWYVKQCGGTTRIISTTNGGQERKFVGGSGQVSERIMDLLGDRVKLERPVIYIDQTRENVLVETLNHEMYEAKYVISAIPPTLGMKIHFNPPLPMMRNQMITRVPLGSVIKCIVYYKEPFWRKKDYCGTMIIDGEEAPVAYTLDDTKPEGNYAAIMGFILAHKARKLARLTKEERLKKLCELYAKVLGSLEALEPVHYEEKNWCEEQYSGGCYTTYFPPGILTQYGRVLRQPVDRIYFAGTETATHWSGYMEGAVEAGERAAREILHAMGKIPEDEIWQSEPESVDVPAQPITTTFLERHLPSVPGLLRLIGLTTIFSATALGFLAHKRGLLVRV

[28] = Toxicity in overnight fasted C57Bl6 mouse assessed as reduction in food intake at 50 nmol/uL administered directly into lateral ventricle measured for 30 mins; conditions: in vivo, icv_or_intrathecal, 0.5 h; how it was run: as §5

Carbonic anhydrase 5A, mitochondrial (Homo sapiens), sequence (P35218 whole entry): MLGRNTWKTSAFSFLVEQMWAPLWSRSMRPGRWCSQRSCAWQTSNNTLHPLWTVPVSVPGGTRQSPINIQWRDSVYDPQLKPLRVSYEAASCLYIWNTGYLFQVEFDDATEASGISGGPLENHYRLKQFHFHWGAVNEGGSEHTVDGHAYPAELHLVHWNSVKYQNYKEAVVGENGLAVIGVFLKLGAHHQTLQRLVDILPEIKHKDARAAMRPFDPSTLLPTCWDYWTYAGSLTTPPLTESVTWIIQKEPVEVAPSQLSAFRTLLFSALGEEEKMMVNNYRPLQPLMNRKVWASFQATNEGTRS
Carbonic anhydrase 13 (Homo sapiens), sequence (Q8N1Q1 whole entry, looked up): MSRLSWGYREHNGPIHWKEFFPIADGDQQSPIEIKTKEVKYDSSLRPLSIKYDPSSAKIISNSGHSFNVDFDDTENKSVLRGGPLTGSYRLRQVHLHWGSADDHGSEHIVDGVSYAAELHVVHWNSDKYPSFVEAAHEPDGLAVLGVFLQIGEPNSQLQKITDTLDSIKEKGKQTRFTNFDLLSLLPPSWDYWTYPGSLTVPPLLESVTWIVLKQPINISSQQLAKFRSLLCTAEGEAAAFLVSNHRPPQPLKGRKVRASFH
Carbonic anhydrase 3 (Homo sapiens), sequence (P07451 whole entry): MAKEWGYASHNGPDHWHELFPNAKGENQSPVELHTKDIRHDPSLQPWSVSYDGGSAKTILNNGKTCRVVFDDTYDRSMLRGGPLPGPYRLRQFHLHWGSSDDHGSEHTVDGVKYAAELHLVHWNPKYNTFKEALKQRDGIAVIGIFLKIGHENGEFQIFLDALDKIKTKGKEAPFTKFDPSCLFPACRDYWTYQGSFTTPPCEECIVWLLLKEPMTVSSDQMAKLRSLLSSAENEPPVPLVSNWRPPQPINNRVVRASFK
Carbonic anhydrase 12 (Homo sapiens), sequence (O43570 whole entry): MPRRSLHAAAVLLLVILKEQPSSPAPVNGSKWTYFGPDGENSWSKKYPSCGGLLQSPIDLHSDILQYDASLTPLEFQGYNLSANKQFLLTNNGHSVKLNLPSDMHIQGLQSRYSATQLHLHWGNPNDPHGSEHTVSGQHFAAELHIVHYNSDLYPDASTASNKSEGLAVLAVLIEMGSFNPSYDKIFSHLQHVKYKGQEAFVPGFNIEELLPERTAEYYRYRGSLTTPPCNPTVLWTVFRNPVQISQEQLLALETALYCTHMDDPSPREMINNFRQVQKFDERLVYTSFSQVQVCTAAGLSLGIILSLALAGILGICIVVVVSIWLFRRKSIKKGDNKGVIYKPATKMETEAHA
Carbonic anhydrase 5B, mitochondrial (Homo sapiens), sequence (Q9Y2D0 whole entry): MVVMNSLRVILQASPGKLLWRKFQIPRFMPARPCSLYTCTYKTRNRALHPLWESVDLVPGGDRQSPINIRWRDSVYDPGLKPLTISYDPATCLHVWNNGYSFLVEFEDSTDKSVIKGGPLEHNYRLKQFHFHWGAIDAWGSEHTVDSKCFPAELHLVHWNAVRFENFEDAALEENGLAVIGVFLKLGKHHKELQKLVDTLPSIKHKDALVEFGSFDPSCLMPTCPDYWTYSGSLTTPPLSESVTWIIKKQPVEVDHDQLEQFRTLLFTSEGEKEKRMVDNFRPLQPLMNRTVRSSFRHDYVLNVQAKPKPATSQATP
Carbonic anhydrase 7 (Homo sapiens), sequence (P43166 whole entry): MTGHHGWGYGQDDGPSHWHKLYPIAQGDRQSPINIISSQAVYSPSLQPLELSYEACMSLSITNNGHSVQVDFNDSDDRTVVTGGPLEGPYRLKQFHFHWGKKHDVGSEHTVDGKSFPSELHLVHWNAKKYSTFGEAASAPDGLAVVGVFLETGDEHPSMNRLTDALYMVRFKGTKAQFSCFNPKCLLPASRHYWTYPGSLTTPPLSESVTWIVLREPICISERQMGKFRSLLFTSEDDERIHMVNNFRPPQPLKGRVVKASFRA
Carbonic anhydrase 1 (Homo sapiens), sequence (P00915 2-261 limits assumed): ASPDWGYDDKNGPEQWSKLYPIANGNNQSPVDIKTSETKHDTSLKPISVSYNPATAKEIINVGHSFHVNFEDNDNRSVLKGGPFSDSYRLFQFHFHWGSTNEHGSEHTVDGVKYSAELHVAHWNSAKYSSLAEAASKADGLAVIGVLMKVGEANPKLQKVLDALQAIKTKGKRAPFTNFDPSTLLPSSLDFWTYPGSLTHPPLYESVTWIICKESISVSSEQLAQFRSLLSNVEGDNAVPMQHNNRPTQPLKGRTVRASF
Carbonic anhydrase 6 (Homo sapiens), sequence (P23280 whole entry): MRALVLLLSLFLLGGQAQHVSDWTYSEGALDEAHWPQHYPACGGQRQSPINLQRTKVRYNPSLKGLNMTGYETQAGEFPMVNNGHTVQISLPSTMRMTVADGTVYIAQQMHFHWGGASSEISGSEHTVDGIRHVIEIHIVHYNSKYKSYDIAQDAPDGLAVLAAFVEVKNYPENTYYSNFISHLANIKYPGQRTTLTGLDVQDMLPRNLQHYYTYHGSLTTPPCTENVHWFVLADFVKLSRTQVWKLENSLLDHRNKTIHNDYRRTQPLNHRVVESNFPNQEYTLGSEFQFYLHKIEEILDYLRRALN
Carbonic anhydrase 14 (Homo sapiens), sequence (Q9ULX7 whole entry, canonical isoform): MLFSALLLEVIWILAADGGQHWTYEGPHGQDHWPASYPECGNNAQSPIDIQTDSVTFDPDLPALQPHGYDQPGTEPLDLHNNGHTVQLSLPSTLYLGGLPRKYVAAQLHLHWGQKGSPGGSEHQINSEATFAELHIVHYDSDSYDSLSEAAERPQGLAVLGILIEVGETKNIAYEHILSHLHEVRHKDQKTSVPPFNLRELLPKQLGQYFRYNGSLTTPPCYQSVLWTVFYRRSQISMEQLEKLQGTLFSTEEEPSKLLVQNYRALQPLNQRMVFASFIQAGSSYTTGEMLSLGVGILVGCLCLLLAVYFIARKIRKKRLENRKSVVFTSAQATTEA
Carbonic anhydrase 4 (Homo sapiens), sequence (P22748 whole entry): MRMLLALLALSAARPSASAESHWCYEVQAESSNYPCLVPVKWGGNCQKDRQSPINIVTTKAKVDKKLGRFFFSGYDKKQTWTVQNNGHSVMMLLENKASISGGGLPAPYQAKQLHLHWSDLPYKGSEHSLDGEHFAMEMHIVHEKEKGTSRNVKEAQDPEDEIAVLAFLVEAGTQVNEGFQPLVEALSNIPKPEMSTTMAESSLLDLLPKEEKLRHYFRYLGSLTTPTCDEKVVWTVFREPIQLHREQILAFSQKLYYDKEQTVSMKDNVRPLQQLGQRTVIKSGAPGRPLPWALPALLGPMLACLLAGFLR

Row | Compound | Activity_index (Mus musculus [1]) | Ka [2] [µM] | IC50 [3] [µM] | Ka [4] [µM] | Activity [5] | Ka [6] [µM] | Activity_index (Mus musculus [7]) | Ka [8] [µM] | Ka [10] [µM] | Activity [11] | Activity (Mus musculus [12]) | Ka ([14]; filed as activator) [µM] | Ka [15] [µM] | Ka ([16]; filed as activator) [µM] | Activity (Mus musculus [17]) | Ka ([18]; filed as activator) [µM] | Ka [20] [µM] | Ka [21] [µM] | Activity_index (Mus musculus [22]) | Ka [24] [µM] | further results
1 | CC(N)C[Se]c1ccccc1 (stereo not given) | 0.206 | 9.9 | 9.79 | 14.3 | Non-Toxic | 26.3 | 0.011 | 59.5 | 20.6 | Non-Toxic | inactive | 57.2 | 8.6 | 49.6 | Active | 9.9 | > 100 | 14.7 | 0.156 | 58.6 | Activity (Mus musculus [9]): Active; Activity_index (Mus musculus [13]): 0.006; Activity (Mus musculus [19]): Active; Activity (Mus musculus [23]): inactive; Activity (Mus musculus [25]): Active
2 | N[C@H](Cc1ccccc1)C(=O)O [D-PHENYLALANINE] | 0.375 | – | – | – | – | – | 0.009 | – | – | – | inactive | – | – | – | Active | – | – | – | 0.291 | – | Activity_index (Mus musculus [26]): 0.075; Activity (Mus musculus [25]): Active
3 | Cc1ccccc1[Se]CC(C)N (stereo not given) | – | 4.7 | 5.17 | 54.1 | – | 23.7 | – | 51.8 | 14.2 | – | – | 71.6 | 2.7 | 83.3 | – | 12.1 | > 100 | 20 | – | 49.3 | IC50 [27]: 16.7 µM
4 | CC(N)CSc1ccccc1Br (stereo not given) | – | 3.6 | 0.724 | 70.8 | – | 12.8 | – | 46.7 | 23.2 | – | – | 55.9 | 2.4 | 56.6 | – | 9.5 | > 100 | 13.3 | – | 90.9 | IC50 [27]: 64.8 µM
5 | CC(N)Cc1ccccc1 (stereo not given) [AMPHETAMINE] | – | 9.15 | – | 87.7 | Toxic | 2.56 | – | 0.64 | 0.91 | Toxic | – | – | 0.094 | – | – | – | > 150 | 0.81 | – | 24.1 | Activity [28]: Toxic; Ka [14]: > 150 µM; Ka [16]: > 150 µM; Ka [18]: > 150 µM

From ChEMBL document CHEMBL5247599, “New β-arylchalcogeno amines with procognitive properties targeting Carbonic Anhydrases and Monoamine Oxidases” (Eur J Med Chem, 2022)
